# Bioassay records from PubChem.
# DENV2 CPE rescue: protects cells from dengue virus 2 cytopathic effect. DENV2-infected cells, cytopathic effect rescue, plate reader. CPE inhibition, % at 9.99 µM. 1.7% of 350,000 active; in the data active means CPE inhibition above about 20%, passing the limit was not always enough; inconclusive means no clear call, values can overlap the other calls; tested in BHK-21 cells;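 further: 0% = median of neutral control wells and 100% = median of positive control wells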
# SIRT5 block: blocks human SIRT5 desuccinylation of peptide; 1.1% of 330,000 active; Purified SirT5, succinyl-peptide AMC, trypsin-coupled fluorescence; inhibition, % at 15 µM; in the data active means inhibition above about 15%; inconclusive means no clear call, values can overlap the other calls
# Target sequence (Q9NXA8 whole entry, looked up): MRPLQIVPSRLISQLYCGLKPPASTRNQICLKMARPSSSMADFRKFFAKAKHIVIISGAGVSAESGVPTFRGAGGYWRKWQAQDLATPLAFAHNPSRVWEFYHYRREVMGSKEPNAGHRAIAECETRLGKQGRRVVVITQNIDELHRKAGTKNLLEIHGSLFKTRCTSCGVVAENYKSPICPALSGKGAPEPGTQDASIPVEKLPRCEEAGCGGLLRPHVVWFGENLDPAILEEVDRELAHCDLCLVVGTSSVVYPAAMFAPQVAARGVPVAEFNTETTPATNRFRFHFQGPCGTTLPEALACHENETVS
# E-sel inducer: E-selectin induction on HUVECs; HUVEC E-selectin immunofluorescence imaging; normalized: neutral wells 0, TNF-alpha wells 100; activation, % at 7.58 µM; 0.37% of 260,000 active; AID 686992;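 active means mean E-selectin-positive cell signal at least 10% of the positive control, reached in at least 60% of replicates, without over 20% cell loss; inconclusive means no rule given, readout overlaps actives, possibly toxicity-flagged; inactive means the rest, including those meeting only one limit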
#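 Test system: HUVEC; input: 3,000 HUVEC/well; measured by: immunofluorescence imaging; read-out: % PE-positive cells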
# Starred values were filed as active, the others as inactive; u = inconclusive; x = no result given; ! = repeats disagree. Most compounds without a hit are left out; they make up all but 2.9% or so of the library.
SMILES,DENV2 CPE rescue,SIRT5 block,E-sel inducer
COc1ccc(S(=O)(=O)N(C)C[C@H]2OCCCC[C@@H](C)Oc3ccc(NS(=O)(=O)c4ccccc4)cc3C(=O)N([C@H](C)CO)C[C@H]2C)cc1,2.3,-2.3,x
Cc1cc(NC(=O)C2C3C(=O)N(c4cccnc4)C(C(=O)NC(C)(C)C)C34C=CC2(C)O4)no1 (centres undefined),1.6,-0.1,0.0
COc1ccc(CNC(=O)c2cc3c(c(-c4cccc(-c5cccc(C#N)c5)c4)n2)[C@H](CCO)N([S@@](=O)C(C)(C)C)C3)cc1,2.9,0.8,54.5*
CN1CCN(C2=NC(=O)/C(=C/c3ccccc3OS(=O)(=O)c3ccccc3)S2)CC1,-5.1,2.5,5.0
CCOC(=O)c1c(NC(=O)COC(=O)c2nc(Cl)ccc2Cl)sc2c1CCC2,6.1,-0.1,137.2*
Fc1ccc(NC(=S)N2CCN(c3cccc(C(F)(F)F)c3)CC2)cc1,4.7,-3.2,147.8*
OC[C@@H]1[C@@H](c2ccccc2)C2(CN(Cc3cccnc3)C2)N1Cc1ccncc1,2.4,-1.7,0.6
O=S(=O)(Nc1cccc(-c2cn3cccnc3n2)c1)c1ccc(F)cc1,-13.8,-16.8,x
CCS(=O)(=O)N1CCC2(CC1)CN(C(=O)c1ccc(F)cc1)[C@H](CO)c1c2c2ccc(OC)cc2n1C,3.4,-1.8,0.0
CNC[C@H]1Oc2cc(C#Cc3ccc(OC)cc3)ccc2S(=O)(=O)N([C@@H](C)CO)C[C@@H]1C,33.3*,0.2,-2.0
CO[C@@H](CN(C)Cc1cc(F)ccc1F)[C@@H](C)CN([C@@H](C)CO)S(=O)(=O)c1ccc(Cl)cc1,8.7,-2.8,-0.1
C[C@@H]1CN([C@@H](C)CO)C(=O)Cc2cc(NC(=O)Nc3ccc4c(c3)OCO4)ccc2O[C@H]1CN(C)C(=O)Nc1ccc(F)cc1,45.3*,x,-0.1
CCOc1cccc2sc(N3CCN(C(=O)c4ccc5ncsc5c4)CC3)nc12,-9.0,-2.2,0.5
Cn1c(=O)c(C(N)=S)cn(-c2ccccc2)c1=O,4.1,1.4,-0.1
COc1ccc2c3c(n(C)c2c1)[C@@H](CO)N(CC1CC1)CC31CN(C(=O)CC2CC2)C1,20.8*,1.2,0.2
O=C(NCCNC(=O)c1cc(F)cc(F)c1)c1cc(F)cc(F)c1,29.6*,-4.9,0.6
C[C@@H]1CN([C@@H](C)CO)C(=O)c2cc(NC(=O)CCCCCC(=O)Nc3ccccc3N)ccc2O[C@H]1CN(C)C(=O)Nc1ccc2c(c1)OCO2,16.2,0.1,104.7*
C[C@H]1CN([C@@H](C)CO)C(=O)c2cc(NC(=O)Nc3ccc(C(F)(F)F)cc3)ccc2O[C@H]1CN(C)S(=O)(=O)c1ccc(Cl)cc1,-3.1,23.2*,0.1
C[C@@H]1CN([C@H](C)CO)S(=O)(=O)c2ccc(-c3cccc(C(=O)N(C)C)c3)cc2O[C@H]1CN(C)Cc1ccc2c(c1)OCO2,-0.3,11.8,x
CN(C)C(=O)C[C@@H]1CC[C@@H]2[C@H](COc3ccc(NC(=O)C4CCCCC4)cc3C(=O)N2C)O1,27.9*,x,-0.1
CN(C)c1ccc(S(=O)(=O)N2CCCCC2)cc1NC(=O)CCNC(=O)c1ccccc1Cl,4.5,-3.0,x
CCOc1ccc(N/C=C/C(=O)c2ccc(OC)c(OC)c2)cc1,-2.0,3.9,x
C[C@@H]1CN([C@H](C)CO)C(=O)Cc2cc(NS(=O)(=O)c3ccccc3)ccc2O[C@@H]1CN(C)S(=O)(=O)c1ccccc1,-19.8,1.7,0.5
O=C(N[C@@H]1CC[C@H](CCNS(=O)(=O)c2ccccc2)O[C@H]1CO)c1cnccn1,9.8,27.7*,-0.6
C[C@H]1CN([C@@H](C)CO)C(=O)Cc2cc(NC(=O)Nc3ccc4c(c3)OCO4)ccc2O[C@@H]1CN(C)CC1CC1,-3.9,0.5,2.6
SMILES,DENV2 CPE rescue,SIRT5 block,E-sel inducer
CC(C)NC(=O)Nc1ccc2c(c1)C(=O)N([C@H](C)CO)C[C@H](C)[C@H](CN(C)Cc1ccc3c(c1)OCO3)O2,u,0.7,1.7
CCNC(=O)COC(=O)c1cc(-c2ccccc2)nn1-c1ccccc1,4.5,8.0,6.8
Cc1noc(C)c1NC(=O)N(C)C[C@H]1Oc2ccc(N(C)C)cc2C(=O)N([C@@H](C)CO)C[C@@H]1C,2.8,2.3,-3.3
Nc1nnc(CCCCCCCCCCc2nnc(N)s2)s1,-2.2,-0.7,x
C[C@H](CO)N1C[C@H](C)[C@H](CN(C)C(=O)NC2CCCCC2)Oc2ccc(NS(=O)(=O)c3ccccc3)cc2C1=O,-4.1,3.4,62.8*
CCC1CCC2(CC1)NC(=O)N(CC(=O)Nc1cccc(S(=O)(=O)N(C)c3ccccc3)c1)C2=O (centres undefined),9.6,-1.0,x
COc1ccc2c3c(n(C)c2c1)[C@H](CO)N(Cc1ccccc1F)CC31CCN(C(C)=O)CC1,93.3*,x,-0.4
O=C(c1ccc2c(c1)OCO2)N1C[C@@H]2[C@H](c3ccccc31)[C@@H](CO)N2Cc1cccnc1,6.4,0.3,0.0
Cc1c(CCC(=O)NCCCN2CCCC2=O)c(=O)oc2cc(O)ccc12,66.6*,-96.0,x
CC1CCCN(C(=O)C2CCN(c3ncnc4c3nc3n4CCCCC3)CC2)C1 (centres undefined),3.6,1.5,x
COc1ccc(S(=O)(=O)N2CCC(C)CC2)cc1N(C)S(=O)(=O)c1ccccc1,-8.8,-1.3,-0.2
C[C@@H]1CCCCO[C@@H](CN(C)C(=O)C2CCCCC2)[C@@H](C)CN([C@H](C)CO)C(=O)c2cc(NC(=O)Nc3ccc(F)cc3)ccc2O1,7.7,0.9,0.2
COc1ccc(OC)c(NC(=O)CSc2nnc(CNC(=O)c3cccs3)o2)c1,0.2,21.2*,x
C[C@H](CO)N1C[C@H](C)[C@@H](CN(C)Cc2ccc(Oc3ccccc3)cc2)Oc2ccc(NC(=O)Nc3ccc(C(F)(F)F)cc3)cc2C1=O,u,12.6,272.7*
CCC(=O)NC[C@@H]1[C@@H](c2ccc(C3=CCCC3)cc2)[C@@H](CO)N1C(=O)CC,-3.0,1.8,-0.1
COc1ccc(NS(=O)(=O)c2cc(NC(=O)c3cc(=O)c4ccccc4o3)ccc2OC)cc1,2.4,-3.0,0.2
Cn1c(CNC(=O)c2ccccc2F)nnc1SCC(=O)Nc1nnc(C2CC2)s1,6.8,-1.3,-0.4
COC(CN(C)C(=O)c1ccc(CS(=O)(=O)c2ccccc2C)o1)OC,12.1,-3.0,48.8*
CCNC(=O)C1(C)CCCN1C(=O)c1ccc(F)c(Cl)c1 (centres undefined),-2.0,x,x
